Measured values published in ChEMBL document CHEMBL1149395, “Beta-substituted cyclohexanecarboxamide: a nonpeptidic framework for the design of potent inhibitors of cathepsin K” (J Med Chem, 2006).
pIC50: −log10 of the molar value.

How the values were obtained:
[1] = target: Cathepsin (B and K) (Homo sapiens) (UniProt P43235+P07858); assay: Selectivity for Cathepsin B over Cathepsin K; assay type: protein assay
[2] = target: Cathepsin (L and K) (Homo sapiens) (UniProt P43235+P07711); assay: Selectivity for Cathepsin L over Cathepsin K; assay type: protein assay
[3] = target: Cathepsin (S and K) (Homo sapiens) (UniProt P25774+P43235); assay: Selectivity for Cathepsin S over Cathepsin K; assay type: protein assay
Cathepsin K [4] = target: Cathepsin K (Homo sapiens, UniProt P43235); assay: Inhibitory activity against humanized rabbit Cathepsin K
[5] = Half life in rat at 1 mL/kg, iv; conditions: Sprague-Dawley, in vivo
[6] = Plasma clearance in rat at 1 mL/kg, iv; conditions: Sprague-Dawley
Cathepsin K [7] = target: T1, Cathepsin K (Oryctolagus cuniculus, UniProt P43236); assay: Inhibitory activity against rabbit Cathepsin K
T1 sequence (P43236 whole entry): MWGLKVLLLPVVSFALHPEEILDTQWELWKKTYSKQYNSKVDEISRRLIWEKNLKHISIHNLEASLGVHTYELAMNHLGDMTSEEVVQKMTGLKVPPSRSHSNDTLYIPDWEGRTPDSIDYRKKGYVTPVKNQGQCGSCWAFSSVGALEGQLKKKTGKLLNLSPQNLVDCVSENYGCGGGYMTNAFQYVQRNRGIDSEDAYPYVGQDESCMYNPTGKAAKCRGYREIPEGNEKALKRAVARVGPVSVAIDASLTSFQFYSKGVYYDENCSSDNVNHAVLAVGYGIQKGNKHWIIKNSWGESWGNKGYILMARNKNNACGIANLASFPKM

Cathepsin K [8] = target: T2, Cathepsin K (Homo sapiens, UniProt P43235); assay: Inhibitory activity against human Cathepsin K
T2 sequence (P43235 whole entry): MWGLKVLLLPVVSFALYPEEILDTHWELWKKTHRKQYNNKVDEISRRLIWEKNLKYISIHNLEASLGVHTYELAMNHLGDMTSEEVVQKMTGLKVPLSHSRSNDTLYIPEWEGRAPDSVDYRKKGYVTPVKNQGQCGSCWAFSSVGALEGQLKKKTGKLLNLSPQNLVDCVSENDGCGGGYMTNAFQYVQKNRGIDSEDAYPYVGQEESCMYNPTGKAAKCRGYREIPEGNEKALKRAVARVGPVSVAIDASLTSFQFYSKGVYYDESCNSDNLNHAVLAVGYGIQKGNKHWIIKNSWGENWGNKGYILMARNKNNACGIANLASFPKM

[9] = Plasma clearance in rat at 10 mL/kg, po; assay type: ADME, organism-based; conditions: Sprague-Dawley
Procedure, shortened: (§1)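 Single compounds given orally as suspensions in 1% methocel to animals fasted overnight, dosed in the morning. Oral dosing volumes were 10 mL/kg for rats, 5 mL/kg for dogs and 1 mL/kg for monkeys. Intravenous comparison dosing went via the jugular vein in PEG-200/H₂O (3:2) at 1 mL/kg. Plasma was sampled at regular intervals, precipitated with 1.5 volumes of acetonitrile, centrifuged and analysed by LC-MS.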

[10] = Oral bioavailability in rats at 10 mL/kg, po; assay type: ADME, organism-based; conditions: Sprague-Dawley, rat, in vivo; procedure, shortened: as §1
[11] = Half life in rat at 10 mL/kg, po; assay type: ADME, organism-based; conditions: Sprague-Dawley, in vivo; procedure, shortened: as §1
[12] = Plasma clearance in squirrel monkey at 1 mL/kg, po; assay type: ADME, organism-based, Saimiri sciureus; procedure, shortened: as §1
[13] = Oral bioavailability in squirrel monkey at 1 mL/kg, po; assay type: ADME, organism-based, Saimiri sciureus; conditions: in vivo; procedure, shortened: as §1
[14] = Half life in squirrel monkey at 1 mL/kg, po; assay type: ADME, organism-based, Saimiri sciureus; conditions: in vivo; procedure, shortened: as §1

Row | Compound | Selectivity ratio [1] | Selectivity ratio [2] | Selectivity ratio [3] | pIC50 (Cathepsin K [4]) | also measured
1 | N#CCNC(=O)[C@@H]1CCCC[C@H]1CSc1ccc(O)cc1 (racemic) | 880 | 1700 | 110 | 7.68 | –
2 | N#CCNC(=O)[C@@H]1CCCC[C@H]1CSc1ncc[nH]1 (relative stereo) | – | – | – | 6.39 | –
3 | N#CCNC(=O)[C@@H]1CCCC[C@H]1CSc1ccc(N)cc1 (mixture of isomers) | > 990 | 350 | 120 | 7.00 | –
4 | CSc1ccc(S(=O)(=O)C[C@@H]2CCCC[C@H]2C(=O)NCC#N)cc1 (mixture of isomers) | 2000 | 740 | 1800 | 8.30 | half-life [5]: 5 min; clearance [6]: 38 mL/min/kg
5 | N#CCNC(=O)[C@@H]1CCCC[C@H]1CSc1nc2ccccc2o1 (racemic) | – | – | – | 6.32 | –
6 | N#CCNC(=O)[C@@H]1CCCC[C@H]1CSc1cc(Cl)cc(Cl)c1 (racemic) | – | – | – | 6.55 | –
7 | N#CCNC(=O)[C@@H]1CCCC[C@H]1CSc1nccs1 (racemic) | – | – | – | 6.31 | –
8 | CSc1ccc(-c2ccccc2C2CCC(F)CC2C(=O)NCC#N)cc1 (racemic; form 2) [listing 1 of 2 here] | – | – | – | 8.43 | pIC50 (Cathepsin K [7]): 7.92
9 | N#CCNC(=O)[C@@H]1CCCC[C@H]1CSc1ccc(Cl)cc1Cl (mixture of isomers) | – | – | – | 6.96 | –
10 | N#CCNC(=O)[C@@H]1CCCC[C@@H]1SCc1ccccc1 (racemic) | – | – | – | – | pIC50 (Cathepsin K [8]): 6.55
11 | N#CCNC(=O)[C@@H]1CCCC[C@H]1CSc1ccccc1 (racemic) | 31 | 150 | 28 | 6.76 | pIC50 (Cathepsin K [8]): 6.85
12 | N#CCNC(=O)[C@@H]1CCCC[C@H]1CSc1nnc(-c2ccncc2)o1 (relative stereo) | – | – | – | 6.02 | –
13 | N#CCNC(=O)[C@@H]1CCCC[C@H]1SCc1ccccc1 (racemic) | – | – | – | – | pIC50 (Cathepsin K [8]): 7.28
14 | N#CCNC(=O)[C@@H]1CCCC[C@H]1CSc1ccc(Cl)cc1 (racemic) | > 3400 | 120 | 330 | 7.52 | –
15 | N#CCNC(=O)[C@@H]1CCCC[C@H]1CSc1ccc(I)cc1 (relative stereo) | > 5800 | 52 | > 5800 | 7.77 | –
16 | N#CCNC(=O)[C@@H]1CCCC[C@H]1CSc1cccc(N)c1 (racemic) | – | – | – | 6.15 | –
17 | N#CCNC(=O)C1=CCCCC1 | – | – | – | – | pIC50 (Cathepsin K [8]): 5.47
18 | N#CCNC(=O)[C@@H]1CCCC[C@H]1CSc1cccc(O)c1 | – | – | – | 6.48 | –
19 | N#CCNC(=O)[C@@H]1CCCC[C@H]1CSc1cc(Cl)c(Cl)cc1Cl (racemic) | – | – | – | 6.34 | –
20 | CSc1ccc(-c2ccccc2[C@@H]2CCCC[C@H]2C(=O)NCC#N)cc1 (racemic) | > 3800 | 2800 | > 3800 | 8.59 | half-life [5]: 44 min; clearance [6]: 35 mL/min/kg
21 | N#CCNC(=O)[C@@H]1CCCC[C@H]1CSc1nc2ccccc2s1 (racemic) | – | – | – | 6.70 | –

Row | Compound | Selectivity ratio [1] | Selectivity ratio [2] | Selectivity ratio [3] | pIC50 (Cathepsin K [4]) | also measured
22 | CSc1ccc(-c2ccccc2C2CCC(F)CC2C(=O)NCC#N)cc1 (racemic; form 2) [listing 2 of 2 here] | > 2700 | 2000 | 180 | – | –
23 | COc1ccc(SC[C@@H]2CCCC[C@H]2C(=O)NCC#N)cc1 (racemic) | > 3500 | 810 | 960 | 7.55 | –
24 | N#CCNC(=O)[C@@H]1CCCC[C@H]1CSc1ccc(F)cc1 (mixture of isomers) | 145 | 120 | 35 | 7.52 | –
25 | N#CCNC(=O)[C@@H]1CCCC[C@H]1CSc1cccc(Br)c1 (mixture of isomers) | – | – | – | 6.82 | –
26 | N#CCNC(=O)[C@@H]1CCCC[C@H]1CS(=O)(=O)c1ccc(OC(F)(F)F)cc1 (racemic) | – | – | – | – | half-life [5]: 20 min; clearance [6]: 42 mL/min/kg
27 | N#CCNC(=O)C1(NC(=O)c2ccccc2)CCCCC1 | – | – | – | – | pIC50 (Cathepsin K [8]): 7.11
28 | COc1cccc(SC[C@@H]2CCCC[C@H]2C(=O)NCC#N)c1 (racemic) | – | – | – | 6.43 | –
29 | CSc1ccc(-c2ccccc2C2CCC(F)(F)CC2C(=O)NCC#N)cc1 (racemic) | > 120000 | 880 | 1100 | 9.34 | CL/F [9]: 15 mL/min/kg; bioavailability [10]: 53%; half-life [11]: 210 min; pIC50 (Cathepsin K [7]): 9.30
30 | Cc1ccc(SC[C@@H]2CCCC[C@H]2C(=O)NCC#N)cc1 (racemic) | 380 | 110 | 180 | 7.00 | –
31 | CSc1ccc(-c2ccccc2C2CCC(Cl)(Cl)CC2C(=O)NCC#N)cc1 (racemic) | > 17000 | 450 | 52 | 9.24 | CL/F [9]: 51 mL/min/kg; bioavailability [10]: 75%; half-life [11]: 186 min; pIC50 (Cathepsin K [7]): 9.23
32 | N#CCNC(=O)[C@@H]1CCCC[C@H]1CSc1cccc(Cl)c1 (mixture of isomers) | – | – | – | 6.70 | –
33 | N#CCNC(=O)[C@@H]1CCCC[C@H]1c1ccccc1-c1ccc(F)cc1 (racemic) | – | – | – | – | half-life [5]: 45 min; clearance [6]: 50 mL/min/kg
34 | N#CCNC(=O)[C@@H]1CCCC[C@H]1CSc1ncccn1 (racemic) | – | – | – | 6.00 | –
35 | CSc1ccc(-c2ccccc2C2CCC(F)CC2C(=O)NCC#N)cc1 (racemic; form 1) [listing 1 of 2 here] | – | – | – | 8.38 | CL/F [9]: 25 mL/min/kg; bioavailability [10]: 88%; CL/F [12]: 21 mL/min/kg; half-life [11]: 90 min; bioavailability [13]: 28%; pIC50 (Cathepsin K [7]): 8.43; half-life [14]: 48 min
36 | N#CCNC(=O)[C@@H]1CCCC[C@H]1CSc1cccc(F)c1 (racemic) | – | – | – | 6.46 | –
37 | CSc1ccc(-c2ccccc2[C@H]2CCC(F)(F)C[C@@H]2C(=O)NCC#N)cc1 | – | – | – | 8.15 | pIC50 (Cathepsin K [7]): 8.04
38 | N#CCNC(=O)[C@@H]1CCCC[C@H]1CSc1ccc(Br)cc1 (racemic) | > 3100 | 71 | > 3100 | 7.48 | –
39 | N#CCNC(=O)C1CC(F)(F)CCC1c1ccccc1-c1ccc(F)cc1 (racemic) | – | – | – | 7.44 | CL/F [9]: 37 mL/min/kg; bioavailability [10]: 26%; half-life [11]: 270 min; pIC50 (Cathepsin K [7]): 8.04
40 | CSc1ccc(SC[C@@H]2CCCC[C@H]2C(=O)NCC#N)cc1 (racemic) | > 24000 | 2200 | 3200 | 8.38 | –
41 | N#CCNC(=O)[C@@H]1CCCC[C@H]1CSc1cc(Cl)ccc1Cl (racemic) | – | – | – | 6.82 | –
42 | CSc1ccc(-c2ccccc2C2CCC(F)CC2C(=O)NCC#N)cc1 (racemic; form 1) [listing 2 of 2 here] | > 2400 | 1600 | 1500 | – | –
